Assay outcomes from PubChem.
CRFBP-R2 agonist – CRF-BP/CRF-R2 complex agonism | HEK293 CRF-R2/CRF-BP, calcium dye fluorescence (FLIPR); percent of saturating CRF peptide response | activation, % at 13.2 µM | AID 588473 | actives 0.46% (n = 350,000);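 active = activation of at least 50%, plus an integration ratio under a set limit after plate pattern correction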;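 note: plate controls were neutral control wells without compound for no effect and CRF at EC100 for full effect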
CendR NRP1 mod – NRP-1/CendR interaction modulation | inhibition, % at 25 µM | FAM-RPARPAR peptide binding to NRP-1, fluorescence polarization | actives 0.85% (n = 360,000) | O14786 | AID 602438;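 active = inhibition or corrected inhibition above about 18%, plus a signal ratio from 0.5 to 1.5, limit read from the data, passing the limit was not always enough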
DDE Tn6 FP inh – DD(E)-Tn6 binding inhibition, primary FP screen; Fibrin DD(E) TRITC-Tn6 fluorescence polarization displacement; inhibition, % at 8.3 µM; actives 0.21% (n = 370,000);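 active = inhibition above a per-campaign cutoff: mean of compounds within control limits plus 3 SD, cut at about 15% in these data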;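 note: 0% = median of all compound wells on the plate and 100% = blocking peptide control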
DDE Tn7 FP inh – inhibitors of Tn7 peptide binding to human fibrin DD(E); inhibition, % at 8.3 µM; FP displacement of FITC-Tn7 peptide from fibrin DD(E); 0% = median of compound wells per plate; P02675; actives 0.13% (n = 370,000);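 active = inhibition above the mean of compounds falling within the control limits plus 3 SD of them, cut at about 14% in these data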;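 note: 0% = plate median of compound wells and 100% = 10 µM Aha-Tn7 peptide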
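Test system – human fibrin DD(E) · Times – 10 min preincubation, 3 h with tracer, room temperature · Detection – fluorescence polarization of the labelled Tn7 tracer · Measure – percent inhibition normalized to high-control wells · Benchmarks – high control wells with 10 µM unlabelled Aha-Tn7 peptide (full inhibition) · Repeats – singlicate testing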
CRFR2-BP antag – antagonists of CRF-binding protein/CRF-R2 receptor complex. AID 588475. actives 0.59% (n = 350,000). HEK293 CRF-R2/CRF-BP, CRF-induced calcium fluorescence. inhibition, % at 11.8 µM;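 active = inhibition of the ligand-induced calcium signal above about 50% at the single tested concentration, limit read from the data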
KLK7 zymogen act – activates the human kallikrein-7 zymogen. purified proKLK7, EDANS-DABCYL substrate fluorescence; 100% is mature enzyme control, 0% vehicle. activation, % at 7 µM. actives 0.9% (n = 370,000);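 active = activation above the mean of all tested compounds plus 3 SD, computed per campaign excluding outliers beyond control limits, cut at about 13% in these data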
Target sequence (P49862 whole entry, looked up): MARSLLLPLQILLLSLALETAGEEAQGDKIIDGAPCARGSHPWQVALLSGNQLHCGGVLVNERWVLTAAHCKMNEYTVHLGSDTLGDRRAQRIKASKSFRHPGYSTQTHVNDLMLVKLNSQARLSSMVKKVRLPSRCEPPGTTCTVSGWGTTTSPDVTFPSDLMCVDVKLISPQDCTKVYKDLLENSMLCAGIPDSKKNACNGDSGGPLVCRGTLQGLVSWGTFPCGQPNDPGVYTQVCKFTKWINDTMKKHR
proKLK7 act conf – confirmation of human kallikrein-7 zymogen activators; actives 68% (n = 3,200); activation, % at 7 µM; AID 686949; purified proKLK7, EDANS-DABCYL substrate fluorescence; scaled: vehicle 0, mature enzyme 100; shares compounds with KLK7 zymogen act;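 active = activation, as change over the incubation, above the mean of all tested compounds plus 3 SD, cut at about 13% in these data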
EDANS interfere – optically interferes with EDANS-DABCYL signal, flagging KLK7 hits; actives 80% (n = 3,200); shares compounds with KLK7 zymogen act; activation, % at 7 µM; EDANS-DABCYL substrate fluorescence interference, no enzyme, 4 h; solvent 0%, active enzyme control 100%;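 active = activation above the all-compound mean plus 3 SD, ignoring values outside control-based bounds, cut at about 4.8% in these data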;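 note: value is the 4 h activation minus the activation read at time zero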
The depositor's hits bear a star; nt = not tested or not shown. Sampled rows, rich in hits. Any-hit rate of the full collection: about 2.9%.

SMILES	CRFBP-R2 agonist	CendR NRP1 mod	DDE Tn6 FP inh	DDE Tn7 FP inh	CRFR2-BP antag	KLK7 zymogen act	proKLK7 act conf	EDANS interfere
Cc1nc2ccc(S(=O)(=O)NCC(=O)NCc3cccs3)cc2s1	nt	nt	-0.3	6.4	nt	-0.5	nt	nt
O=C(COC(=O)c1cc(Cl)ccc1O)Nc1cc(C(F)(F)F)ccc1N1CCOCC1	1.7	0.5	2.8	-8.0	-19.9	15.9*	22.7*	21.8*
O=C(OCC(=O)N1CCN(C(=O)COC(=O)c2ccccc2NCCO)CC1)c1ccccc1NCCO	0.6	3.9	-2.8	2.2	-11.0	57.2*	-30.0	-30.9
COCC(=O)N(c1ccc(C(C)(C)C)cc1)C(C(=O)NC(C)(C)C)c1cccnc1 (stereo not drawn)	nt	nt	4.3	2.3	nt	nt	nt	nt
Nc1ccccc1C(=O)Nc1nccs1	-1.0	-0.9	-2.8	4.0	-5.8	50.1*	13.9*	15.8*
CCOC(=O)c1cnn(-c2sc(C(=O)OCC)c(C)c2C(=O)OCC)c1N	-0.1	-15.8	4.2	-5.1	-53.5	18.1*	0.9	1.0
Nn1c(SCC(=O)Nc2ccc(OCc3ccccc3)cc2)nnc1-c1cc(-c2ccccc2)n[nH]1	nt	nt	-1.7	0.4	nt	0.4	nt	nt
CCOc1ccc(N(CC(=O)N2CCN(C(=O)CN(c3ccc(OCC)cc3)S(C)(=O)=O)CC2)S(C)(=O)=O)cc1	-1.7	-18.7	0.1	-2.7	0.6	-0.3	nt	nt
CN(c1ccccc1C(=O)O)S(=O)(=O)c1ccc2c3c(cccc13)C(=O)N2	5.1	0.1	-3.3	3.2	-38.2	-0.3	nt	nt
COC(=O)C1=C(C)N(Cc2ccccc2C(F)(F)F)C(=NCc2ccc(C(F)(F)F)cc2)NC1c1ccccc1 (stereo not drawn)	nt	nt	0.8	0.8	nt	0.2	nt	nt
O=C(NCCc1ccccc1)OCc1cn(Cc2cccc(Cl)c2)nn1	nt	nt	2.9	-1.9	nt	0.2	nt	nt
Cc1ccc(C(=O)COC(=O)CSc2cccc3cccnc23)c(C)c1	4.6	-14.3	0.3	4.2	-10.8	14.9*	11.9	12.4*
CCOC(=O)c1cccc(NC(=O)CN(C)S(=O)(=O)c2cc(OC)ccc2OC)c1	nt	nt	3.2	6.8	nt	-0.5	nt	nt
CC(=O)Nc1ccc2c(COC(=O)[C@H](C)N3C(=O)C4CCCCC4C3=O)cc(=O)oc2c1 (stereo partly drawn)	-0.3	5.1	8.1	-4.9	-2.5	23.9*	3.7	4.7*
Cc1ccc(S(=O)(=O)NC(C(=O)Oc2ccc3c(C)c(Cl)c(=O)oc3c2)c2ccccc2)cc1 (stereo not drawn)	0.4	-1.0	5.7	-1.8	-42.7	54.8*	69.0*	78.1*
CS(=O)(=O)Nc1ccc(-c2cncc3nccn23)cc1	nt	7.2	6.9	-1.3	nt	16.2*	3.3	4.5*
CNS(=O)(=O)c1cc(S(=O)(=O)NC)c2cccc3c2c1NC3=O	1.8	5.7	-0.2	0.3	1.0	20.9*	20.8*	20.7*
COc1cc(Cn2c3ccc(NC(=O)CCc4ccc(O)cc4)cc3c(=O)n2C)ccc1F	nt	-0.8	-6.3	0.5	nt	13.0*	5.0	10.4*
CNc1cncc(-c2cnn(CC(C)C)c2)n1	nt	19.0	1.4	7.8	nt	33.2*	71.9*	64.2*
COc1ccc2c3c([nH]c2c1)[C@H]1C[C@H]2[C@H](C[C@@H](O)[C@H](OC)[C@H]2C(=O)O)CN1CC3	2.5	-4.6	2.2	9.9	17.5	40.0*	7.9	10.7*
COc1cc2ccc(=O)oc2cc1O	3.5	-2.2	-1.7	-2.9	4.3	95.0*	76.7*	83.1*
Cc1cccc(NC2=NCC(=O)N2Cc2ccccc2)c1	-3.5	6.3	-2.7	6.0	-7.5	-0.9	nt	nt
CCCC[C@H](CCCc1ccc(F)cc1)CCC(=O)N(c1ccccc1)c1ccccc1	nt	nt	-4.7	0.5	nt	0.2	nt	nt
CN(C)c1ccc(C2C3C(=O)N(c4ccc(C(=O)O)cc4)C(=O)C3ON2c2ccccc2)cc1 (stereo not drawn)	-1.9	2.7	9.2	9.4	-0.8	62.7*	0.1	0.9
CCCOc1ccc(N2C(=O)CC(N(O)c3ccccc3)C2=O)cc1 (stereo not drawn)	-0.5	10.9	0.9	-2.7	-4.3	111.6*	120.0*	124.8*
SMILES	CRFBP-R2 agonist	CendR NRP1 mod	DDE Tn6 FP inh	DDE Tn7 FP inh	CRFR2-BP antag	KLK7 zymogen act	proKLK7 act conf	EDANS interfere
Cc1cc(NC(=O)COc2cc(F)cc(F)c2)n(-c2ccccc2)n1	nt	nt	-6.0	8.9	nt	0.6	nt	nt
CN1C(=O)C[C@@](C#N)(C(=O)NCc2ccc3c(c2)OCO3)[C@H]1c1ccccc1	nt	nt	10.9	-5.9	nt	-0.1	nt	nt
COCCCN1C(=O)[C@H](CC(=O)N2CCN(C(=O)C3CC3)CC2)[C@]2(C(=O)OC)CCCCC=C12	nt	nt	1.5	-1.9	nt	0.5	nt	nt
O=C(N1CCC(Cc2ccccc2)CC1)n1ncc(C(O)(c2ccccc2)c2ccccc2)n1	nt	nt	1.8	-2.4	nt	nt	nt	nt
CN(C(=O)c1cnccn1)c1nnc(-c2cnccn2)s1	-1.0	0.5	2.8	10.6	-1.2	19.7*	37.6*	42.3*
c1ccc2c3c(c(CN4CCCCC4)cc2c1)COC3	0.6	0.0	3.2	3.1	-27.3	-0.4	nt	nt
O=C(Nc1nccs1)c1ccccc1Br	-0.6	6.1	-2.2	-1.4	-10.2	0.3	nt	nt
O=C(CN1CCOCC1)N(c1ccccc1)c1ccc2ccccc2c1	9.3	7.5	-4.1	-0.1	-11.6	0.0	nt	nt
Cc1[nH]nc(N=CC2=C(O)CC(c3ccco3)CC2=O)c1-c1ccccc1 (stereo not drawn)	0.1	6.3	1.3	1.4	-10.8	-0.1	nt	nt
CNc1cncc(-c2ccoc2)n1	nt	-1.1	7.3	5.2	nt	20.3*	28.1*	30.4*
CC[C@]12c3[nH]c4cc(-c5ccco5)ccc4c3CCN1C(=O)[C@@H](CC(=O)NCCc1ccccn1)C[C@@H]2C(=O)N1CCN(C(=O)C2CC2)CC1	-0.1	-31.9	4.0	6.8	3.2	137.2*	103.8*	123.8*
O=C1CC(N(O)c2ccccc2)C(=O)N1c1cc(Cl)cc(Cl)c1 (stereo not drawn)	-3.1	-7.2	9.3	-4.7	17.8	47.8*	645.3*	616.9*
C=CCn1c(N)c(C(=O)OC(C)CC)c2nc3ccccc3nc21 (stereo not drawn)	-1.1	-3.3	1.3	-6.8	5.0	68.7*	-33.0	-19.4
CC(=O)Nn1cc2c(c1-c1ccccc1)c(=O)n(C)c(=O)n2C	-0.3	-7.4	7.0	-0.6	1.9	0.4	nt	nt
